Experimental findings from ChEMBL document CHEMBL1121663, “(Acylaryloxy)acetic acid diuretics. 3. 2,3-Dihydro-5-acyl-2-benzofurancarboxylic acids, a new class of uricosuric diuretics” (1981) are described below.

Assay [1] deals with Canis familiaris. Put plainly: Compound was tested for diuretic activity in dogs at 5 mg/kg dose after intravenous administration measured as microequivalent of Na+/minute; 52/264 (Control/Drug treated). Format: functional, Canis lupus familiaris, Urine.
Assay [2] concerns Rattus norvegicus. Briefly: Natriuretic activity in rats at 3 mg/kg of dosage; mequiv of Na. The class given is functional. The method in brief:
(§1)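 Rats housed three per metabolism cage received placebo vehicle or compound as a suspension in a final volume of 5.0 mL orally, with placebo groups run concurrently. Urine was collected over 0–5 h and analysed for Na+, K+ and Cl− by standard methods. Values are mequiv per cage, given as geometric means of three cages per dose level.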

The test system of assay [3] is Rattus norvegicus. Put plainly: Natriuretic activity in rats at 81 mg/kg of dosage; mequiv of Na. The class given is functional. The method in brief: as §1
Assay [4] deals with Rattus norvegicus. Briefly: Natriuretic activity in rats at 9 mg/kg of dosage; mequiv of Na. Format: functional. In short, it runs like this: as §1
Assay [5] concerns Canis familiaris. Briefly: Diuretic activity in dogs following 5 mg/kg oral administration.
In assay [6] the test system is Canis familiaris. Briefly: Compound was tested for diuretic activity in dogs at 5 mg/kg dose after intravenous administration measured as microequivalent of Cl-/minute; 16/271 (Control/Drug treated). Format: functional, Canis lupus familiaris, Urine. The method in brief: (§2)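 Intravenous dog clearance study. A priming iv injection of 1.5 mL/kg isoosmotic pH 7.4 phosphate buffer (20 mg PO4/kg) was given first. This was followed by infusion of 3 mL/min pH 7.4 buffer containing 4% mannitol (6.9 mg PO4/min) throughout the experiment. Urinary Na+, K+ and Cl- were measured by standard methods. Each value is the mean of the two highest consecutive 15-min collections.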

Assay [7] concerns Rattus norvegicus. Put plainly: Natriuretic activity in rats at 27 mg/kg of dosage; mequiv of Na. Format: functional. The method in brief: as §1
Assay [8] has as its system Canis familiaris. Briefly: Compound was tested for diuretic activity in dogs at 5 mg/kg dose after oral administration measured as microequivalent of K+/minute. Format: functional, Canis lupus familiaris, Urine. In short, it runs like this:
(§3)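 Oral dog test: water loading (250 mL po, then 500 mL 1 h later). One hour later bladders were emptied by catheter and compound or placebo given in gelatin capsules. Dogs were kept in metabolism cages. Voided urine plus catheterized bladder urine was pooled at 5 h, and Na+, K+ and Cl- were measured by standard methods. Geometric means are reported.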

The test system of assay [9] is Canis familiaris. Briefly: Compound was tested for diuretic activity in dogs at 5 mg/kg dose after oral administration measured as microequivalent of Na+/minute. Format: functional, Canis lupus familiaris, Urine. In short, it runs like this: as §3
Assay [10] concerns Canis familiaris. Put plainly: Compound was tested for diuretic activity in dogs at 5 mg/kg dose after oral administration measured as microequivalent of Cl-/minute. Format: functional, Canis lupus familiaris, Urine. In short, it runs like this:
as §3

The subject of assay [11] is Canis familiaris. Put plainly: Compound was tested for diuretic activity in dogs at 5 mg/kg dose after intravenous administration measured as microequivalent of K+/minute; 6/18 (Control/Drug treated). The class given is functional, Canis lupus familiaris, Urine. The method in brief: as §2
Assay [12] deals with Canis familiaris. Put plainly: Compound was tested for diuretic activity in dogs at 5 mg/kg dose after intravenous administration, activity is expressed as urine volume; 0.6/1.3. The class given is functional, Canis lupus familiaris.
For assay [13], the system named is Pan troglodytes. Briefly: Compound was tested for natriuretic activity in chimpanzee at 5 mg/kg dose activity is measured as microequivalent of Na+/minute; muequiv of Na+/min. The class given is functional. The method in brief:
(§4)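 Inulin iv gave GFR; urate and inulin clearances and Na+, K+, Cl- excretion were measured by AutoAnalyzer. Controls were three 20-min periods; compound was given orally in aqueous solution via nasal catheter. Response was the mean of eight 15-20 min periods, reported as treatment minus control from single experiments.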

Assay [14] relates to Canis familiaris. Briefly: Diuretic activity in dogs following 5 mg/kg i.v. administration. The class given is functional, Canis lupus familiaris, Urine. The note with it: route intravenous.
Assay [15] in a line: Compound was tested for natriuretic activity in chimpanzee at 5 mg/kg dose activity is measured as ratio of clearance of urate / […]; Curate/Cinulin. Format: functional. In short, it runs like this:
as §4

The test system of assay [16] is Canis familiaris. Briefly: Compound was tested for diuretic activity in dogs at 5 mg/kg dose after intravenous administration, activity is expressed as urine volume; 1/6. The class given is functional, Canis lupus familiaris.
In assay [17] the test system is Canis familiaris. Briefly: Compound was tested for diuretic activity in dogs at 5 mg/kg dose after intravenous administration measured as microequivalent of K+/minute; 4/54 (Control/Drug treated). Format: functional, Canis lupus familiaris, Urine. The method in brief:
as §2

Assay [18] deals with Canis familiaris. Put plainly: Compound was tested for diuretic activity in dogs at 5 mg/kg dose after intravenous administration measured as microequivalent of Cl-/minute; 12/586 (Control/Drug treated). Format: functional, Canis lupus familiaris, Urine. In short, it runs like this: as §2
Assay [19] relates to Pan troglodytes. Briefly: Compound was tested for natriuretic activity in chimpanzee at 5 mg/kg dose activity is measured as microequivalent of Na+/m; muequiv of Na+/minute. Format: functional. The method in brief: as §4
Assay [20] concerns Canis familiaris. Put plainly: Compound was tested for diuretic activity in dogs at 5 mg/kg dose after intravenous administration measured as microequivalent of K+/minute; 10/18 (Control/Drug treated). The class given is functional, Canis lupus familiaris, Urine. In short, it runs like this: as §2
Assay [21] has as its system Canis familiaris. Briefly: Compound was tested for diuretic activity in dogs at 5 mg/kg dose after intravenous administration measured as microequivalent of Cl-/minute; 6/70 (Control/Drug treated). Format: functional, Canis lupus familiaris, Urine. The method in brief: as §2
For assay [22], the system named is Canis familiaris. Put plainly: Compound was tested for diuretic activity in dogs at 5 mg/kg dose after intravenous administration measured as microequivalent of Cl-/minute; 2/612 (Control/Drug treated). The class given is functional, Canis lupus familiaris, Urine. In short, it runs like this:
as §2

In assay [23] the test system is Canis familiaris. Put plainly: Compound was tested for diuretic activity in dogs at 5 mg/kg dose after intravenous administration measured as microequivalent of Na+/minute; 13/565 (Control/Drug treated). Format: functional, Canis lupus familiaris, Urine.
For assay [24], the system named is Canis familiaris. Briefly: Compound was tested for diuretic activity in dogs at 5 mg/kg dose after intravenous administration measured as microequivalent of K+/minute; 9/46 (Control/Drug treated). The class given is functional, Canis lupus familiaris, Urine. The method in brief:
as §2

In assay [25] the test system is Rattus norvegicus. Briefly: Compound was tested for natriuretic activity in rats at 27 mg/kg of dosage. Format: functional. The method in brief: as §1
For assay [26], the system named is Canis familiaris. Briefly: Compound was tested for diuretic activity in dogs at 5 mg/kg dose after intravenous administration, activity is expressed as urine volume; 0.6/6. The class given is functional, Canis lupus familiaris.
Assay [27] concerns Canis familiaris. Briefly: Compound was tested for diuretic activity in dogs at 5 mg/kg dose after intravenous administration measured as microequivalent of K+/minute (Control/Drug treated). The note with it: in the assay text read “oral” for “intravenous”. Format: functional, Canis lupus familiaris, Urine.
The test system of assay [28] is Canis familiaris. Put plainly: Compound was tested for diuretic activity in dogs at 5 mg/kg dose after oral administration measured as microequivalent of Na+/minute.
The test system of assay [29] is Canis familiaris. Put plainly: Compound was tested for diuretic activity in dogs at 5 mg/kg dose after intravenous administration activity is measured as microequivalent of Cl-/minute (Control/Drug treated). The class given is functional, Canis lupus familiaris, Urine. The note with it: in the assay text read “oral” for “intravenous”.

Values joined by “and” are separate entries in the source; they are usually repeats but may differ in a detail not shown here. Identical values can stand only once.

Turning to `O=C(O)C1Cc2cc(S(=O)(=O)c3cccs3)c(Cl)c(Cl)c2O1` (stereo unspecified), in the assay on Canis familiaris [1], the Na+ excretion is 264 µequiv/min. The Oral activity with Rattus norvegicus [2] stood at 10; with Rattus norvegicus [3], 65; with Rattus norvegicus [4] it was 19; in the assay with Rattus norvegicus [7], 44; in the assay with Canis familiaris [8], 1.4; with Canis familiaris [9], 7.6. The Oral activity in the assay with Canis familiaris [10] was 9.1. In the assay on Canis familiaris [5], this compound gave a Urine volume of 246 mL. In addition, in the assay on Canis familiaris [6], the Cl- excretion amounted to 271 µequiv/min. Also, the K+ excretion with Canis familiaris [11] was 18 µequiv/min.

On to `O=C(c1cccs1)c1cc2c(c(Cl)c1Cl)OC(C(=O)O)C2` (stereo unspecified), for which the Oral activity in the assay with Rattus norvegicus [2] was 175; in the assay on Rattus norvegicus [3], 310; in the assay with Rattus norvegicus [4], 191; in the assay on Pan troglodytes [13], 1360; in the assay with Rattus norvegicus [7], 257; in the assay on Canis familiaris [8] (5 mg/kg) it was 4.2 and 5.2. Further, the Oral activity was 18.7 and 37.7 in the assay on Canis familiaris [9] (5 mg/kg); 24.6 and 48.5 in the assay on Canis familiaris [10] (5 mg/kg). For the same compound, the Urine volume with Canis familiaris [12] is 0.6 mL/min; with Canis familiaris [14], 432 mL and 541 mL. Further, the Ratio in assay [15] stood at 0.34.

For `O=C(O)C1Cc2cc(C(O)c3cccs3)c(Cl)c(Cl)c2O1` (stereo unspecified), the Oral activity amounted to 25 in the assay with Rattus norvegicus [2]; 180 with Rattus norvegicus [3]; 40 with Rattus norvegicus [4]; 80 with Rattus norvegicus [7]; 550 with Pan troglodytes [19]. Also, in the assay with Canis familiaris [16], the Urine volume stood at 1 mL/min. Moreover, in the assay with Canis familiaris [17], the K+ excretion stood at 54 µequiv/min. The Cl- excretion with Canis familiaris [18] was found to be 586 µequiv/min. Further, the Ratio in assay [15] was 0.15.

Take `COc1ccc(C(=O)c2cc3c(c(Cl)c2Cl)OC(C(=O)O)C3)cc1` (stereo unspecified): the Oral activity in the assay on Rattus norvegicus [2] is reported as 40; in the assay with Rattus norvegicus [3] it was 194; with Rattus norvegicus [4] it was 96; in the assay on Rattus norvegicus [7], 129; in the assay with Canis familiaris [8], 2.9; in the assay on Canis familiaris [9], 14.4. The Oral activity in the assay with Canis familiaris [10] was 17.8. In addition, the Urine volume in the assay with Canis familiaris [5] was determined as 307 mL. The K+ excretion in the assay on Canis familiaris [20] worked out at 18 µequiv/min. Also, in the assay on Canis familiaris [21], the Cl- excretion turned out to be 70 µequiv/min.

As for `O=C(O)C1Cc2cc(Cc3cccs3)c(Cl)c(Cl)c2O1` (stereo unspecified), the Oral activity was determined as 7 in the assay with Rattus norvegicus [2]; 21 in the assay on Rattus norvegicus [3]; 19 with Rattus norvegicus [4]; 206 in the assay on Pan troglodytes [13]; 7.4 with Canis familiaris [8]; 30.1 in the assay with Canis familiaris [9]. The Oral activity in the assay with Rattus norvegicus [25] is listed as 19; in the assay on Canis familiaris [10] it was 40.6. In addition, the Cl- excretion with Canis familiaris [22] was 612 µequiv/min. Further, the Na+ excretion in the assay with Canis familiaris [23] came out at 565 µequiv/min. The Urine volume in the assay on Canis familiaris [5] was found to be 433 mL; with Canis familiaris [26], 0.6 mL/min. The K+ excretion in the assay on Canis familiaris [24] stood at 46 µequiv/min. For the same compound, the Ratio in assay [15] was found to be 0.185.

With `CCOC(=O)C1Cc2cc(C(=O)c3cccs3)c(Cl)c(Cl)c2O1` (stereo unspecified), the Oral activity came to 76 with Rattus norvegicus [2]; 167 in the assay with Rattus norvegicus [3]; 1.6 with Canis familiaris [27]; 87 in the assay with Rattus norvegicus [4]; 128 with Rattus norvegicus [7]; 1.6 with Canis familiaris [8]. The Oral activity in the assay on Canis familiaris [9] came out at 7.7; in the assay with Canis familiaris [28], 7.7; in the assay on Canis familiaris [29], 8.7; in the assay on Canis familiaris [10], 8.7. In the assay with Canis familiaris [5], this compound showed a Urine volume of 166 mL.
